From ChEMBL document CHEMBL1149120, “Discovery of potent inhibitors of dihydroneopterin aldolase using CrystaLEAD high-throughput X-ray crystallographic screening and structure-directed lead optimization” (J Med Chem, 2004)

Experiment: Inhibition of Staphylococcus aureus 7,8-dihydroneopterin aldolase
Summary of the method: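 DHNA expressed in E. coli BL21(DE3) and purified by DEAE, Q-Sepharose and S300 chromatography; 50 nM enzyme with 4 µM 7,8-dihydroneopterin in 20 mM HEPES pH 7.4, 150 mM NaCl, ambient temperature (~29 °C). IC50 is the concentration halving the initial rate.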

Row | SMILES | IC50
1 | Nc1nc(O)c2nn(-c3cccc(C(=O)NCC4(O)CCCCC4)c3)nc2n1 | 740 nM
2 | Nc1nc(O)c2nn(-c3cccc(C(=O)NCc4cc(C(F)(F)F)cc(C(F)(F)F)c4)c3)nc2n1 | 1000 nM
3 | Nc1nc(O)c2nn(-c3cccc(C(=O)NCc4ccc5c(c4)CCO5)c3)nc2n1 | 550 nM
4 | Nc1nc(O)c2nn(-c3cccc(C(=O)NC[C@@H]4CCCCC[C@H]4O)c3)nc2n1 | 350 nM
5 | CCC(CO)(CO)CNC(=O)c1cccc(-n2nc3nc(N)nc(O)c3n2)c1 | 950 nM
6 | NC1=NC(=O)C2N=C(S)N=C2N1 (configuration not stated) | 1000 nM
7 | Nc1nc(O)c2nn(-c3cccc(C(=O)NCc4ccc5c(c4)OCO5)c3)nc2n1 | 310 nM
8 | Nc1nc(O)c2nn(-c3cccc(C(=O)NC[C@H]4CCCC[C@@H]4O)c3)nc2n1 | 320 nM
9 | Nc1nc(O)c2nn(-c3cccc(C(=O)NC[C@H]4CCCC[C@H]4O)c3)nc2n1 | 410 nM

Now from value to compound:

Row | IC50 | SMILES
10 | 38000 nM | Cn1c(N)nc(-c2ccccc2)c(Br)c1=O
11 | 22000 nM | Nc1nc(O)c2nn(-c3cccc(C(=O)NCc4ccc(Oc5ccccc5)cc4)c3)nc2n1
12 | 1300 nM | Cc1nc(N)nc(O)c1N(Cc1ccc(Cl)c(Cl)c1)N=O
13 | 600 nM | Nc1nc(O)c2cc(N(C=O)Cc3ccc(Cl)c(Cl)c3)ccc2n1
14 | 2000 nM | Nc1nc(O)c2nn(-c3cccc(C(=O)NCCCCO)c3)nc2n1
15 | 2300 nM | Nc1nc(O)c2nn(-c3cccc(C(=O)NCCCO)c3)nc2n1
16 | 25000 nM | Nc1nc(O)c2nn(-c3cccc(C(=O)NCc4ccc(-c5ccccc5)cc4)c3)nc2n1
17 | 730 nM | CC(C)(CO)CNC(=O)c1cccc(-n2nc3nc(N)nc(O)c3n2)c1
